Source: ChEMBL document CHEMBL1154478, “Novel imidazo[1,2-a]naphthyridinic systems (part 1): synthesis, antiproliferative and DNA-intercalating activities” (2008)
Activity calls are given as the source filed them. The calls are words filed in the database; no cut-off is given here.

Experiments:
HT-1080 = assay: Antiproliferative activity against human HT1080 cells after 48 hrs by SRB assay; format: functional; settings: HT-1080, 48 h
Summary of the method: (§1)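 Cells were grown in high-glucose DMEM with 5% defined bovine calf serum and pre-incubated 24 h at 37 °C in 5% CO2. Drugs were freshly dissolved in DMSO, diluted in medium and added in serial dilutions, with DMSO kept below 0.5%, and incubated 48 h. Cells were fixed with cold TCA (10% final, 60 min at 4 °C), stained 15 min with 0.1% SRB in 1% acetic acid, and the dye solubilized in Tris base. Absorbance was read at 585 nm and growth inhibition % calculated against a control plate fixed on the treatment day.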

HT-29 = assay: Antiproliferative activity against human HT-29 cells after 48 hrs by SRB assay; format: functional; settings: HT-29, 48 h; summary of the method: as §1
M21 = assay: Antiproliferative activity against human M21 cells after 48 hrs by SRB assay; format: functional; settings: M21, 48 h; summary of the method: as §1
MCF7 [1] = assay: Antiproliferative activity against human MCF7 cells after 48 hrs by SRB assay; format: functional; settings: MCF7, 48 h; summary of the method: as §1
[2] = Binding affinity to pGEM-9Zf(-) DNA assessed as effect on DNA migration at 40 uM by gel electrophoresis
Summary of the method: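 Human topo1 was then added and the mix held 2 h at 37 °C in the dark. The reaction was stopped with SDS and proteinase K (1 h, 45 °C). Products were run on 1% agarose with 0.1% SDS in TBE (16 h, 1.25 V/cm), stained with ethidium bromide, and re-run 2 h at 2 V/cm. Ethidium bromide served as the intercalation reference and camptothecin as the poison control.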

MCF7 [3] = assay: Cell cycle arrest in human MCF7 cells assessed as accumulation at G2/M phase at 6.6 uM after 24 hrs by flow cytometry; format: functional, cell-based
Summary of the method: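 Exponentially growing MCF-7 cells were exposed to compound or DMSO control for 4, 24 or 48 h and analysed by flow cytometry with 488 nm argon laser excitation. Cell-cycle distribution was expressed as the treated/control ratio.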

GI50 (HT-1080)	GI50 (HT-29)	GI50 (MCF7 [1])	Activity [2]	Compound	GI50 (M21)	Activity (MCF7 [3])
> 100 µM	> 100 µM	> 100 µM	–	Cc1cc2ccn3ccnc3c2nc1C	> 100 µM	–
> 100 µM	> 100 µM	> 100 µM	–	O=C1CCCc2nc3c(ccn4ccnc34)cc21	> 100 µM	–
64.9 µM	79.6 µM	57.7 µM	–	CCOC(=O)C1CCc2nc3c(ccn4ccnc34)cc2C1 (stereo not drawn)	80.3 µM	–
43.3 µM	55.8 µM	51.8 µM	–	c1ccc(-c2ccc3c(ccc4nccn43)n2)cc1	70.1 µM	–
> 100 µM	> 100 µM	> 100 µM	–	CCOC(=O)C1CCc2nc3ccc4nccn4c3cc2C1 (stereo not drawn)	> 100 µM	–
> 100 µM	> 100 µM	> 100 µM	–	Cc1ccc2ccn3ccnc3c2n1	> 100 µM	–
41.4 µM	49.2 µM	46.5 µM	–	c1ccc2c(c1)CCc1nc3c(ccn4ccnc34)cc1-2	64.8 µM	–
57.7 µM	48.4 µM	60.5 µM	–	c1ccc(-c2ccc3ccn4ccnc4c3n2)cc1	56.5 µM	–
> 100 µM	> 100 µM	> 100 µM	–	O=C1CCCc2nc3ccc4nccn4c3cc21	> 100 µM	–
13.4 µM	7.2 µM	6.6 µM	Active	c1ccc2c(c1)CCc1cc3ccn4ccnc4c3nc1-2	8.1 µM	Active
> 100 µM	> 100 µM	> 100 µM	–	c1cn2c(ccc3nc4c(cc32)CCCC4)n1	> 100 µM	–
32.7 µM	27.8 µM	20.9 µM	–	c1ccc2c(c1)CCc1cc3c(ccc4nccn43)nc1-2	52 µM	–
20.7 µM	18.3 µM	21.5 µM	–	c1ccc2cc3nc4c(ccn5ccnc45)cc3cc2c1	25.2 µM	–
> 100 µM	> 100 µM	> 100 µM	–	Cc1cc2c(ccc3nccn32)nc1C	> 100 µM	–
1.6 µM	16.8 µM	5.6 µM	–	COc1cc(NS(C)(=O)=O)ccc1Nc1c2ccccc2nc2ccccc12 [AMSACRINE]	49.6 µM	–
> 100 µM	> 100 µM	> 100 µM	–	CCc1ccc2ccn3ccnc3c2n1	> 100 µM	–
> 100 µM	> 100 µM	> 100 µM	–	Cc1ccc2c(ccc3nccn32)n1	> 100 µM	–
> 100 µM	> 100 µM	> 100 µM	–	CCc1ccc2c(ccc3nccn32)n1	> 100 µM	–
> 100 µM	> 100 µM	> 100 µM	–	c1cn2ccc3cc4c(nc3c2n1)CCCC4	> 100 µM	–
